The source of these data is ChEMBL document CHEMBL1124240, “Substrate analogue inhibitors of the IgA1 proteinases from Neisseria gonorrhoeae” (J Med Chem, 1988).

pIC50: −log10 of the molar value. Values joined by “and” are separate entries in the source; they are usually repeats but may differ in a detail not shown here. Identical values can stand only once. Bridge positions count the residues as written; N and C are the ends. Peptide text beside a SMILES is read from it. I, II: the chains in the order shown.

Assay [1] addresses T1, IgA-specific serine endopeptidase autotransporter (Neisseria gonorrhoeae, UniProt P09790). In words: Tested for inhibitory activity against IgA1 proteinase. The procedure, abridged: (§1)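 Type 1 and type 2 IgA1 proteinases from N. gonorrhoeae, partially purified from cell-free defined-medium cultures and stored at -70 °C. Peptides were in 0.05 M Tris-HCl, pH 7.5, and preincubated with enzyme for 30 min at 37 °C. Substrate was monoclonal monomeric human serum IgA1, 125I-labelled. Samples were taken at 10-min intervals over 30 min and run on SDS-PAGE with autoradiography. Fd, Fc and uncleaved α-chain bands were counted, and the rate came from the slope of percent cleavage versus time.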

Assay [2] addresses IgA-specific serine endopeptidase autotransporter (Neisseria gonorrhoeae) (UniProt P09790). In words: Tested for inhibitory activity against IgA1 proteinase at >2 mM. The procedure, abridged:
as §1

Assay [3] deals with T1, IgA-specific serine endopeptidase autotransporter. The assay is described as follows: Tested for inhibitory activity against IgA1 proteinase in 40% TFE. The procedure, abridged: (§2)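 Buffer contained 40% trifluoroethanol to dissolve the peptide. Type 1 and type 2 N. gonorrhoeae IgA1 proteinases (partially purified) were preincubated with inhibitor for 30 min at 37 °C, then cleaved 125I-labelled monomeric human IgA1. Samples were taken every 10 min over 30 min, boiled and run on SDS-PAGE. Fd/Fc/α-chain segment counts gave percent cleavage, and the rate was taken from the slope.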

The target is the same in assay [4]. The assay is described as follows: Tested for inhibitory activity against IgA1 proteinase assayed in 40% TFE. Put shortly:
as §2

Assay [5] has as its target IgA-specific serine endopeptidase autotransporter (Neisseria gonorrhoeae) (UniProt P09790). The assay is described as follows: Percent inhibition was tested against IgA1 proteinase at 0.30 mM. Put shortly:
as §1

T1 sequence (P09790 whole entry): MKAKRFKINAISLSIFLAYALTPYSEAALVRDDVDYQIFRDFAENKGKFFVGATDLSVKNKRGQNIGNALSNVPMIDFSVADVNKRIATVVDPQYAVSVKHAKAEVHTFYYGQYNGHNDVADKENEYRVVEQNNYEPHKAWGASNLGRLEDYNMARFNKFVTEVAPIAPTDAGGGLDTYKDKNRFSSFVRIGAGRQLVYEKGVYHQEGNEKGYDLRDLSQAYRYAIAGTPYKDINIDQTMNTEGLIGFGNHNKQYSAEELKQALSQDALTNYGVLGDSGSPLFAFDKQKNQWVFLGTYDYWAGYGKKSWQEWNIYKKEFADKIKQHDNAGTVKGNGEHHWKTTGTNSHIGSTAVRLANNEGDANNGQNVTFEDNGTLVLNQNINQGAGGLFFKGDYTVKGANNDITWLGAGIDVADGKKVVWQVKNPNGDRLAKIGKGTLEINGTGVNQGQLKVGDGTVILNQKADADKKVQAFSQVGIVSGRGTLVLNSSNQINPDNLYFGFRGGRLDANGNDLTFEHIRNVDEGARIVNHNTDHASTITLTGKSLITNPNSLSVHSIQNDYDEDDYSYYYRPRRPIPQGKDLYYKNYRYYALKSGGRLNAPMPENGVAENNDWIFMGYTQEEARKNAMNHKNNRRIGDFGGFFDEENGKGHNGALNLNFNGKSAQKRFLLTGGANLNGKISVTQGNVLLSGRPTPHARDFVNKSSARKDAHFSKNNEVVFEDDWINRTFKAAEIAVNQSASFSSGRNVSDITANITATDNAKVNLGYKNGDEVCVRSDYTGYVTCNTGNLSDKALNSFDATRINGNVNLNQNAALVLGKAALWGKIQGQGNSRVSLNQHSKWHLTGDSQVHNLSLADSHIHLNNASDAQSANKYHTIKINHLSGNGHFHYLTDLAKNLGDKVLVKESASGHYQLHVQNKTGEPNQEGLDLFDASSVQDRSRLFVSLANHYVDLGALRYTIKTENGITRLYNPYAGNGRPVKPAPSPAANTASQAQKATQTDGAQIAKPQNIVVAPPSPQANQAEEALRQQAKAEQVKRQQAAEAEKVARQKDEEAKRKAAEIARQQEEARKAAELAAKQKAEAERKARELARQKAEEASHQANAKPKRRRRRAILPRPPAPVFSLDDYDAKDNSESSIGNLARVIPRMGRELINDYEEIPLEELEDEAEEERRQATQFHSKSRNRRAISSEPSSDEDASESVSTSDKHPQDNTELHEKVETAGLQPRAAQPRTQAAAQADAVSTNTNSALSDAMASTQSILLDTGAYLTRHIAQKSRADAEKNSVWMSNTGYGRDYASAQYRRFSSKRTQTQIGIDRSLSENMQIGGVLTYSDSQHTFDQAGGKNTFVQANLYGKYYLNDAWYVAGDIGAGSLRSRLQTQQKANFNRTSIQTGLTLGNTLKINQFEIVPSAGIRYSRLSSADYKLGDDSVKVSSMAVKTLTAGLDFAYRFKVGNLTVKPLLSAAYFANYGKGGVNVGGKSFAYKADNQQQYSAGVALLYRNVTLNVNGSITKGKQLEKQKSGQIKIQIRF
Chain of IgA-specific serine endopeptidase autotransporter (Neisseria gonorrhoeae) (P09790 whole entry): as above

One may read the pIC50 as −log10 of the IC50, conventionally taken in molar units. The low end stands for a high IC50, the high end for a low IC50. For the compound Ac-TPPTPSPS-OH, the negative logarithm of the IC50 (pIC50) in assay [1] is 2.80 and 3.29. The same measure, in the same setting: the figure for Ac-TPPTPSPS-NH2 is 2.03 and 2.18; for H-TPPTPSPS-OH it is 3.59 and 3.30; for `CC(=O)N[C@@H](CSSC[C@H](NC(C)=O)C(=O)N1CCC[C@H]1C(=O)N1CCC[C@H]1C(=O)N[C@H](C(=O)N1CCC[C@H]1C(=O)N[C@@H](CO)C(=O)N1CCC[C@H]1C(=O)N[C@@H](CO)C(N)=O)[C@@H](C)O)C(=O)N1CCC[C@H]1C(=O)N1CCC[C@H]1C(=O)N[C@H](C(=O)N1CCC[C@H]1C(=O)N[C@@H](CO)C(=O)N1CCC[C@H]1C(=O)N[C@@H](CO)C(N)=O)[C@@H](C)O` (I: Ac-CPPTPSPS-NH2 / II: Ac-CPPTPSPS-NH2; disulfide I:1-II:1) it is 2.74 and 2.46. Turning to H-TPPTPSPS-NH2, the negative-log IC50 (pIC50) in assay [1] was 3.40 and 3.74. In assay [1], `CC(=O)N[C@H](C(=O)N1CCC[C@H]1C(=O)N1CCC[C@H]1C(=O)N[C@H](C(=O)N1CCC[C@H]1C(=O)N[C@@H](CO)C(=O)N1CCC[C@H]1C(=O)N[C@@H](CSSC[C@H](NC(=O)[C@@H]1CCCN1C(=O)[C@H](CO)NC(=O)[C@@H]1CCCN1C(=O)[C@@H](NC(=O)[C@@H]1CCCN1C(=O)[C@@H]1CCCN1C(=O)[C@@H](NC(C)=O)[C@@H](C)O)[C@@H](C)O)C(N)=O)C(N)=O)[C@@H](C)O)[C@@H](C)O` had a pIC50 of 2.48. Regarding H-TPPTPSPSTPPTPSPS-OH, in assay [1], the pIC50 is 3.51. Against the preceding compound, the pIC50 is 1.03 log units higher.

In general, inhibition refers to how much of the control response was suppressed. A low value points to a weak effect. As to `CC(=O)N[C@H](C(=O)N1CCC[C@H]1C(=O)N1CCC[C@H]1C(=O)N[C@H](C(=O)N1CCC[C@H]1C(=O)N[C@@H](CSSC[C@H](NC(=O)[C@@H]1CCCN1C(=O)[C@@H](NC(=O)[C@@H]1CCCN1C(=O)[C@@H]1CCCN1C(=O)[C@@H](NC(C)=O)[C@@H](C)O)[C@@H](C)O)C(=O)N1CCC[C@H]1C(=O)N[C@@H](CO)C(N)=O)C(=O)N1CCC[C@H]1C(=O)N[C@@H](CO)C(N)=O)[C@H](C)O)[C@@H](C)O`, the inhibition in assay [2] came to 0%. On to `CC(=O)N[C@H](C(=O)N1CCC[C@H]1C(=O)N1CCC[C@H]1C(=O)N[C@@H](CSSC[C@H](NC(=O)[C@@H]1CCCN1C(=O)[C@@H]1CCCN1C(=O)[C@@H](NC(C)=O)[C@@H](C)O)C(=O)N1CCC[C@H]1C(=O)N[C@@H](CO)C(=O)N1CCC[C@H]1C(=O)N[C@@H](CO)C(N)=O)C(=O)N1CCC[C@H]1C(=O)N[C@@H](CO)C(=O)N1CCC[C@H]1C(=O)N[C@@H](CO)C(N)=O)[C@@H](C)O` (I: Ac-TPPCPSPS-NH2 / II: Ac-TPPCPSPS-NH2; disulfide I:4-II:4), for which the negative logarithm of the IC50 (pIC50) in assay [3] is 3.70; in assay [4] it was 3.77. With Ac-TPPTPSPC-NH2, the pIC50 in assay [1] was 2.99 and 3.31. Same read-out and setting: in the case of Ac-TPPTPCPS-NH2 it was 3.70 and 4.30. Consider `C[C@H](O)[C@H](NC(=O)[C@@H]1CCCN1C(=O)[C@@H]1CCCN1C(=O)[C@@H](N)[C@@H](C)O)C(=O)N1CCC[C@H]1C(=O)N[C@@H](CO)C(=O)N1CCC[C@H]1C(=O)N[C@@H](CO)C(=O)N[C@H](C(=O)N1CCC[C@H]1C(=O)N1CCC[C@H]1C(=O)N[C@H](C(=O)N1CCC[C@H]1C(=O)N[C@@H](CO)N1CCC[C@H]1C(=O)N[C@@H](CO)C(=O)O)[C@@H](C)O)[C@H](C)O`, for which the inhibition in assay [5] worked out at 19%.

In assay [1], `CC(=O)N[C@H](C(=O)N1CCC[C@H]1C(=O)N1CCC[C@H]1C(=O)N[C@H](C(=O)N1CCC[C@H]1C(=O)N[C@@H](CSSC[C@H](NC(=O)[C@@H]1CCCN1C(=O)[C@@H](NC(=O)[C@@H]1CCCN1C(=O)[C@@H]1CCCN1C(=O)[C@@H](NC(C)=O)[C@@H](C)O)[C@@H](C)O)C(=O)N1CCC[C@H]1C(=O)N[C@@H](CO)C(N)=O)C(=O)N1CCC[C@H]1C(=O)N[C@@H](CO)C(N)=O)[C@@H](C)O)[C@@H](C)O` showed a pIC50 of 2.29. Same read-out and setting: the figure for Ac-CPPTPSPS-NH2 is 3.51 and 3.92.
